According to ChEMBL document CHEMBL3232721, “4-Oxo-1,4-dihydro-quinoline-3-carboxamides as BACE-1 inhibitors: synthesis, biological evaluation and docking studies” (Eur J Med Chem, 2014):

Tests used:
Beta-secretase 1 [1] = target: T1, Beta-secretase 1 (Homo sapiens, UniProt P56817); experiment: Inhibition of BACE-1 (unknown origin) at 10 uM by FRET assay relative to control
Summary of the method: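 FRET-based BACE-1 activity kit used per the kit protocol, except total reaction volume was cut to […]. Each compound tested at a single concentration of 10 µM. Result given as percent inhibition of BACE-1 activity, from two independent experiments.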

HEK293 = experiment: Cytotoxicity against HEK293 cells after 72 hrs by CellTiterGlo assay; format: cell-based; details: Homo sapiens, HEK293, 72 h
Summary of the method: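 HEK293 grown in DMEM with 10% FBS, 100 units/mL penicillin and 100 units/mL streptomycin at 37 °C, 5% CO2. Seeded at 1000 cells/well in 384-well format, then exposed to test agents from a top working level of […], serially diluted threefold ten more times. Staurosporine positive control. After 72 h, CellTiter Glo reagent (10%) added and ATP luminescence read. IC50 taken from log dose–viability curves.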

Beta-secretase 1 [2] = target: T1, Beta-secretase 1; experiment: Inhibition of BACE-1 (unknown origin) by FRET assay
Summary of the method: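 BACE-1 FRET kit assay following the kit protocol, with total reaction volume reduced to […]. Compounds exceeding 50% inhibition at the single-point screen were retested across several concentrations. IC50 derived from linear regression parameters, reported as the mean of at least two experiments.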

T1 sequence (P56817 whole entry): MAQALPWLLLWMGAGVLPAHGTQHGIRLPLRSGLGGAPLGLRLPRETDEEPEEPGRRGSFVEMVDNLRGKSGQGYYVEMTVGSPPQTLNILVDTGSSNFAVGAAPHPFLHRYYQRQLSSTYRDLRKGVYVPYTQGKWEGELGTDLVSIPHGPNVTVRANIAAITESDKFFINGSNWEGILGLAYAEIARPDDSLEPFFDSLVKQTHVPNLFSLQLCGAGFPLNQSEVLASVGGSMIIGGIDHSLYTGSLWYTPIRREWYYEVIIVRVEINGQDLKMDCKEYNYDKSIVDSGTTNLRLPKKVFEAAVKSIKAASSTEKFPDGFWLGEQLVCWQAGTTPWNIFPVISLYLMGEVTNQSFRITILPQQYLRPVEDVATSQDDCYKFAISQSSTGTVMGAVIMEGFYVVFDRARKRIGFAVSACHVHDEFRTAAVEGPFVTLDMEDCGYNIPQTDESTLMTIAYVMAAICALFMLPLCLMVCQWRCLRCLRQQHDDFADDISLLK

Structure (SMILES)	inhibition (Beta-secretase 1 [1]) [%]	IC50 (HEK293) [µM]	IC50 (Beta-secretase 1 [2]) [µM]
COc1cccc(CNC(=O)c2c[nH]c3ccc(S(=O)(=O)Nc4cccc(C(F)(F)F)c4)cc3c2=O)c1	73.5	> 50	2.2
COc1ccc(CNC(=O)c2c[nH]c3ccc(S(=O)(=O)Nc4cccc(C(F)(F)F)c4)cc3c2=O)cc1	50.4	> 50	7.04
CN[C@@H]1C[C@H]2O[C@@](C)([C@@H]1OC)n1c3ccccc3c3c4c(c5c6ccccc6n2c5c31)C(=O)NC4 [STAUROSPORINE]	–	0.056	–
Cc1ccccc1-c1ccc2[nH]cc(C(=O)NCc3ccco3)c(=O)c2c1	32.9	–	–
O=C(NC1CCCCC1)c1c[nH]c2ccc(S(=O)(=O)Nc3cccc(C(F)(F)F)c3)cc2c1=O	65.6	> 50	7.18
O=C(NCc1ccc2c(c1)OCO2)c1c[nH]c2ccccc2c1=O	11.3	–	–
Cc1ccccc1-c1ccc2[nH]cc(C(=O)NCc3cccc(Br)c3)c(=O)c2c1	77.6	> 50	1.89
Cc1ccccc1-c1ccc2[nH]cc(C(=O)NCc3cccnc3)c(=O)c2c1	10.2	–	–
Cc1ccccc1-c1ccc2[nH]cc(C(=O)NCc3ccc(C(F)(F)F)cc3)c(=O)c2c1	38.1	–	–
Cc1ccccc1-c1ccc2[nH]cc(C(=O)NC3CCCCC3)c(=O)c2c1	77.8	> 50	11.5
Cc1ccccc1-c1ccc2[nH]cc(C(=O)NCc3cccc(C(F)(F)F)c3)c(=O)c2c1	67.4	> 50	6.18
O=C(NCc1cccc(F)c1)c1c[nH]c2ccc(S(=O)(=O)Nc3cccc(C(F)(F)F)c3)cc2c1=O	84.6	> 50	1.85
O=C(NCc1ccc(F)cc1)c1c[nH]c2ccc(S(=O)(=O)Nc3cccc(C(F)(F)F)c3)cc2c1=O	30.4	–	–
Cc1ccccc1-c1ccc2[nH]cc(C(=O)NCc3cccc(F)c3)c(=O)c2c1	12.3	–	–
O=C(NCc1cccnc1)c1c[nH]c2ccc(S(=O)(=O)Nc3cccc(C(F)(F)F)c3)cc2c1=O	35.7	–	–
O=C(NCc1ccco1)c1c[nH]c2ccc(S(=O)(=O)Nc3cccc(C(F)(F)F)c3)cc2c1=O	71.1	> 50	1.61
